Measured values from ChEMBL document CHEMBL1155488, “Carbamate derivatives of betulinic acid and betulin with selective cytotoxic activity” (Bioorg Med Chem Lett, 2010).
Activity calls are given as the source filed them. No cut-off for these calls is given here.

How the values were obtained:
FaDu [1] = assay: Cytotoxicity against human FADU cells after 96 hrs by SRB assay; format: functional, cell-based
HT-29 [2] = assay: Selectivity index, ratio of IC50 for human fibroblast to IC50 for human HT-29 cells
Procedure, shortened: (§1)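 The selectivity index was calculated as the IC50 on human fibroblasts divided by the IC50 on the corresponding tumor cell line.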

8505C [3] = assay: Selectivity index, ratio of IC50 for human fibroblast to IC50 for human 8505C cells; procedure, shortened: as §1
A549 [4] = assay: Induction of apoptosis in human A549 cells assessed as caspase3/7 activation at equitoxic IC90 after 6 hrs; format: functional, cell-based
DLD-1 [5] = assay: Selectivity index, ratio of IC50 for human fibroblast to IC50 for human DLD1 cells; procedure, shortened: as §1
[6] = Cytotoxicity against human 518A2 cells after 96 hrs by SRB assay; format: functional, cell-based; details: 518A2, 96 h
MCF7 [7] = assay: Cytotoxicity against human MCF7 cells after 96 hrs by SRB assay; format: functional, cell-based; details: MCF7, 96 h
A549 [8] = assay: Induction of apoptosis in human A549 cells assessed as DNA fragmentation at equitoxic IC90 after 24 hrs by agarose gel electrophoresis
[9] = Selectivity index, ratio of IC50 for human fibroblast to IC50 for human SW1736 cells; procedure, shortened: as §1
HT-29 [10] = assay: Cytotoxicity against human HT-29 cells after 96 hrs by SRB assay; format: functional, cell-based; details: HT-29, 96 h
A549 [11] = assay: Induction of apoptosis in human A549 cells assessed as caspase3/7 activation at equitoxic IC90 after 2 hrs; format: functional, cell-based
FaDu [12] = assay: Selectivity index, ratio of IC50 for human fibroblast to IC50 for human FADU cells; procedure, shortened: as §1
SW-1736 = assay: Cytotoxicity against human SW1736 cells after 96 hrs by SRB assay; format: functional, cell-based; details: SW-1736, 96 h
A549 [13] = assay: Selectivity index, ratio of IC50 for human fibroblast to IC50 for human A549 cells; procedure, shortened: as §1
SW480 [14] = assay: Selectivity index, ratio of IC50 for human fibroblast to IC50 for human SW480 cells; procedure, shortened: as §1
HCT-8 [15] = assay: Cytotoxicity against human HCT8 cells after 96 hrs by SRB assay; format: functional, cell-based; details: HCT-8, 96 h
A-431 [16] = assay: Selectivity index, ratio of IC50 for human fibroblast to IC50 for human A431 cells; procedure, shortened: as §1
DLD-1 [17] = assay: Cytotoxicity against human DLD1 cells after 96 hrs by SRB assay; format: functional, cell-based; details: DLD-1, 96 h
[18] = Cytotoxicity against human A253 cells after 96 hrs by SRB assay; format: functional, cell-based; details: A253, 96 h
HCT-8 [19] = assay: Selectivity index, ratio of IC50 for human fibroblast to IC50 for human HCT8 cells; procedure, shortened: as §1
[20] = Cytotoxicity against human Liposarcoma cells after 96 hrs by SRB assay; format: functional, cell-based
A2780 [21] = assay: Selectivity index, ratio of IC50 for human fibroblast to IC50 for human A2780 cells; procedure, shortened: as §1
HCT-116 [22] = assay: Cytotoxicity against human HCT116 cells after 96 hrs by SRB assay; format: functional, cell-based; details: HCT-116, 96 h
SW480 [23] = assay: Cytotoxicity against human SW480 cells after 96 hrs by SRB assay; format: functional, cell-based; details: SW480, 96 h
8505C [24] = assay: Cytotoxicity against human 8505C cells after 96 hrs by SRB assay; format: functional, cell-based
A549 [25] = assay: Cytotoxicity against human A549 cells after 96 hrs by SRB assay; format: functional, cell-based; details: A549, 96 h
A2780 [26] = assay: Cytotoxicity against human A2780 cells after 96 hrs by SRB assay; format: functional, cell-based; details: A2780, 96 h
A-431 [27] = assay: Cytotoxicity against human A431 cells after 96 hrs by SRB assay; format: functional, cell-based; details: A-431, 96 h
[28] = Selectivity index, ratio of IC50 for human fibroblast to IC50 for human 518A2 cells; procedure, shortened: as §1
MCF7 [29] = assay: Selectivity index, ratio of IC50 for human fibroblast to IC50 for human MCF7 cells; procedure, shortened: as §1
[30] = Selectivity index, ratio of IC50 for human fibroblast to IC50 for human A253 cells; procedure, shortened: as §1
[31] = Selectivity index, ratio of IC50 for human fibroblast to IC50 for human Liposarcoma cells; procedure, shortened: as §1
[32] = Cytotoxicity against human fibroblast after 96 hrs by SRB assay; format: cell-based
HCT-116 [33] = assay: Selectivity index, ratio of IC50 for human fibroblast to IC50 for human HCT116 cells; procedure, shortened: as §1
[34] = Cytotoxicity against human fibroblast at 100 uM after 96 hrs by SRB assay; format: cell-based

SMILES	IC50 (FaDu [1]) [µM]	IC50 [6] [µM]	IC50 (MCF7 [7]) [µM]	IC50 (HT-29 [10]) [µM]	IC50 (SW-1736) [µM]	IC50 (HCT-8 [15]) [µM]	IC50 (DLD-1 [17]) [µM]	IC50 [18] [µM]	IC50 [20] [µM]	IC50 (HCT-116 [22]) [µM]	IC50 (SW480 [23]) [µM]	IC50 (8505C [24]) [µM]	IC50 (A549 [25]) [µM]	IC50 (A2780 [26]) [µM]	IC50 (A-431 [27]) [µM]	also measured
C=C(C)[C@@H]1CC[C@]2(COC(C)=O)CC[C@]3(C)[C@H](CC[C@@H]4[C@@]5(C)CC[C@H](OC(=O)NCC)C(C)(C)[C@@H]5CC[C@]43C)[C@@H]12	4.62	5.12	5.98	5.07	3.15	3.99	6.93	4.88	5.35	4.3	1.77	5.05	1.69	4.28	5	Ratio IC50 (HT-29 [2]): 4.8; Ratio IC50 (8505C [3]): 4.82; Activity (A549 [4]): Active; Ratio IC50 (DLD-1 [5]): 3.52; Activity (A549 [8]): Active; Ratio IC50 [9]: 7.73; Activity (A549 [11]): Active; Ratio IC50 (FaDu [12]): 5.39; Ratio IC50 (A549 [13]): 14.41; Ratio IC50 (SW480 [14]): 13.76; Ratio IC50 (A-431 [16]): 4.87; Ratio IC50 (HCT-8 [19]): 6.2; Ratio IC50 (A2780 [21]): 5.69; Ratio IC50 [28]: 4.76; Ratio IC50 (MCF7 [29]): 4.07; Ratio IC50 [30]: 4.99; Ratio IC50 [31]: 4.55; IC50 [32]: 24.4 µM; Ratio IC50 (HCT-116 [33]): 5.67
C=C(C)[C@@H]1CC[C@]2(C(=O)O)CC[C@]3(C)[C@H](CC[C@@H]4[C@@]5(C)CC[C@H](OC(=O)NCC)C(C)(C)[C@@H]5CC[C@]43C)[C@@H]12	13.8	17.8	17.4	16.7	5.24	16.7	17	17.3	17.9	15.2	16.6	17.6	5.55	7.41	15.2	Activity (A549 [4]): Active
C=C(C)[C@@H]1CC[C@]2(COC(=O)NCC)CC[C@]3(C)[C@H](CC[C@@H]4[C@@]5(C)CC[C@H](OC(=O)NCC)C(C)(C)[C@@H]5CC[C@]43C)[C@@H]12 [BIS(ETHYLCARBAMATE)BETULIN]	7.88	8.18	17.7	6.2	3.6	3.91	8.32	9.71	12	3.84	2.77	9.39	2.91	4.37	6.08	Ratio IC50 (HT-29 [2]): >16.13; Ratio IC50 (8505C [3]): >10.65; Ratio IC50 (DLD-1 [5]): >12.02; Activity (A549 [8]): Active; Ratio IC50 [9]: >26.32; Ratio IC50 (FaDu [12]): >12.69; Ratio IC50 (A549 [13]): >34.36; Ratio IC50 (SW480 [14]): >36.1; Activity [34]: Non-toxic; Ratio IC50 (A-431 [16]): >16.45; Ratio IC50 (HCT-8 [19]): >25.58; Ratio IC50 (A2780 [21]): >22.88; Ratio IC50 [28]: >12.22; Ratio IC50 (MCF7 [29]): >5.65; Ratio IC50 [30]: >10.3; Ratio IC50 [31]: >8.31; IC50 [32]: > 100 µM; Ratio IC50 (HCT-116 [33]): >26.04
C=C(C)[C@@H]1CC[C@]2(COC(=O)Nc3ccccc3)CC[C@]3(C)[C@H](CC[C@@H]4[C@@]5(C)CC[C@H](OC(=O)Nc6ccccc6)C(C)(C)[C@@H]5CC[C@]43C)[C@@H]12 [BIS(PHENYLCARBAMATE)BETULIN]	> 100	> 100	> 100	69.2	> 100	> 100	> 100	> 100	> 100	> 100	> 100	> 100	> 100	80.6	> 100	
C=C(C)[C@@H]1CC[C@]2(C(=O)O)CC[C@]3(C)[C@H](CC[C@@H]4[C@@]5(C)CC[C@H](OC(=O)Nc6ccccc6)C(C)(C)[C@@H]5CC[C@]43C)[C@@H]12	24.2	51.5	47.9	31.6	18.8	25.2	26.3	34.7	51.9	21.4	41.1	39.6	22.4	24.8	26.7	
C=C(C)[C@@H]1CC[C@]2(COC(C)=O)CC[C@]3(C)[C@H](CC[C@@H]4[C@@]5(C)CC[C@H](O)C(C)(C)[C@@H]5CC[C@]43C)[C@@H]12	14	15.8	11.4	11	12	18	13.1	12.9	15.5	10.7	13.7	14.7	14.4	11.7	12.2	
C=C(C)[C@@H]1CC[C@]2(C(=O)OC)CC[C@]3(C)[C@H](CC[C@@H]4[C@@]5(C)CC[C@H](OC(=O)NCC)C(C)(C)[C@@H]5CC[C@]43C)[C@@H]12	5.53	16.7	7.03	7.22	2.35	15	18.9	16.7	6.85	13.5	6.67	7.22	2.32	8.35	14.8	
C=C(C)[C@@H]1CC[C@]2(COC(C)=O)CC[C@]3(C)[C@H](CC[C@@H]4[C@@]5(C)CC[C@H](OC(=O)Nc6ccccc6)C(C)(C)[C@@H]5CC[C@]43C)[C@@H]12	> 100	> 100	> 100	76.4	> 100	> 100	> 100	> 100	> 100	> 100	> 100	> 100	> 100	84.2	> 100	
C=C(C)[C@@H]1CC[C@]2(C(=O)O)CC[C@]3(C)[C@H](CC[C@@H]4[C@@]5(C)CC[C@H](O)C(C)(C)[C@@H]5CC[C@]43C)[C@@H]12 [BETULINIC ACID]	10.2	8.13	12.3	13.9	13.1	13.1	11.9	9.18	12.1	10.8	6.48	7.26	11.1	11.1	12.6	Ratio IC50 (HT-29 [2]): 1.49; Ratio IC50 (8505C [3]): 2.87; Ratio IC50 (DLD-1 [5]): 1.75; Ratio IC50 [9]: 1.59; Ratio IC50 (FaDu [12]): 2.04; Ratio IC50 (A549 [13]): 1.87; Ratio IC50 (SW480 [14]): 3.21; Ratio IC50 (A-431 [16]): 1.65; Ratio IC50 (HCT-8 [19]): 1.59; Ratio IC50 (A2780 [21]): 1.88; Ratio IC50 [28]: 2.56; Ratio IC50 (MCF7 [29]): 1.7; Ratio IC50 [30]: 2.27; Ratio IC50 [31]: 1.72; IC50 [32]: 20.8 µM; Ratio IC50 (HCT-116 [33]): 1.93
C=C(C)[C@@H]1CC[C@]2(C(=O)OC)CC[C@]3(C)[C@H](CC[C@@H]4[C@@]5(C)CC[C@H](OC(=O)Nc6ccccc6)C(C)(C)[C@@H]5CC[C@]43C)[C@@H]12	> 100	> 100	> 100	69	> 100	> 100	> 100	> 100	> 100	> 100	> 100	> 100	> 100	69.5	91.5	
C=C(C)[C@@H]1CC[C@]2(C(=O)OC)CC[C@]3(C)[C@H](CC[C@@H]4[C@@]5(C)CC[C@H](O)C(C)(C)[C@@H]5CC[C@]43C)[C@@H]12 [METHYL BETULINATE]	20.3	28.8	24.4	30.7	32.1	17.2	45.9	18.5	23.3	20.5	17.9	23.7	20.6	29.3	27	
